This note sets out measurements from ChEMBL document CHEMBL3407432, “Fused heterocycles bearing bridgehead nitrogen as potent HIV-1 NNRTIs. Part 3: optimization of [1,2,4]triazolo[1,5-a]pyrimidine core via structure-based and physicochemical property-driven approaches” (Eur J Med Chem, 2015).

Data set [1] concerns Human immunodeficiency virus 1. The experiment in a line: Antiviral activity against HIV1 3B infected in human MT4 cells assessed as reduction in virus-induced cytopathic effect after 5 days by MTT assay. The settings on record: Human immunodeficiency virus 1, 3B, MT4, 120 h. The data set is classed as functional, organism-based. A digest of the protocol: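 MT-4 cells at 6 × 10⁵ cells/mL infected with HIV-1 IIIB stock at 100-300 CCID50. Test compounds added as serial five-fold dilutions in triplicate wells. Viability of infected cells read spectrophotometrically by MTT 5 days after infection. Values are the mean ± SD of at least two parallel tests.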
(Cytopathic effects are the visible damage that an infection or toxin causes in cultured cells.)

Data set [2] in a line: Selectivity index, ratio of CC50 for mock-infected human MT4 cells to EC50 for HIV1 3B infected in human MT4 cells. The note with it: mock-infected MT4 cells and MT4 cells infected with HIV1 3B, read-out: Ratio CC50/EC50. In kind it is toxicity, cell-based.
Data set [3] deals with Human immunodeficiency virus 1. As to the kind of experiment: Antiviral activity against HIV1 RES056 expressing reverse transcriptase K103N + Y181C double mutant infected in human MT4 cells assessed as reduction in virus-induced cytopathic effect after 5 days by MTT assay. In kind it is functional, organism-based. The note with it: Human immunodeficiency virus 1, RES056, MT4, 120 h. In outline:
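MT-4 cells resuspended at 6 × 10⁵ cells/mL, infected with HIV-1 RES056 stock at 100–300 CCID50, compound in serial five-fold dilutions in triplicate wells alongside mock-infected wells. Viability read by MTT after 5 days.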

Data set [4] is described as follows: Selectivity index, ratio of CC50 for mock-infected human MT4 cells to EC50 for HIV1 RES056 expressing reverse transcriptase K103N + Y181C double mutant. In kind it is toxicity, cell-based. The settings on record: read-out: Ratio CC50/EC50.
The target in data set [5] is Human immunodeficiency virus type 1 reverse transcriptase (Human immunodeficiency virus 1, UniProt Q72547). The experiment in a line: Inhibition of HIV1 reverse transcriptase assessed as reduction in biotin-labeled dUTP incorporation into DNA after 1 hr using poly(A) x oligo(dT)15 template/primer hybrid, digoxigenin and biotin-labeled nucleotides. In outline:
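Recombinant HIV-1 RT, colorimetric ELISA kit. Poly(A)·oligo(dT)15 template/primer with biotin- and DIG-labelled dNTPs in lysis buffer ± inhibitor, 1 h at 37 °C. Serial five-fold dilutions tested. IC50 is the concentration halving labelled dUTP incorporation.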

Data set [6] is described as follows: Lipophilicity, log P of the compound at pH 7.0 by HPLC method. In kind it is physicochemical. The note with it: buffer. In outline:
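Log P measured at pH 7 by HPLC, in duplicate.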

Data set [7] is described as follows: Solubility in water at pH 7.0 after 2 hrs by HPLC-UV method. In kind it is physicochemical. A digest of the protocol:
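DMSO stock spiked into purified water to 1% final DMSO. Shaken 2 h at 3000 rpm at room temperature, left 1 h, then filtered through a 0.22 membrane. Filtrate quantified by HPLC-UV on a C18 column (150 × 4.6 mm) with MeOH/water 85/15 at 1.0 mL/min. Measured at pH 7, in duplicate.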

A word on the EC50: it is the concentration at which the effect is half-maximal. Broadly, the IC50 is the concentration that inhibits the measured activity by half. As a reminder, the logP is a log measure of how a compound divides between an organic and an aqueous phase. Low readings indicate lower lipophilicity, high ones higher lipophilicity. For orientation: solubility means how much of the substance goes into solution per volume. High values mean much dissolved substance, low ones little dissolved substance.

Converted amounts (≈) assume the structure as drawn. Where a name gives a salt, the structure may show the parent alone.

For `Cc1cc(C)c(Oc2cc(NC3CCN(Cc4ccc(Br)cc4)CC3)nc3ncnn23)c(C)c1`, the values for the EC50 in data set [1] and in data set [3] were 92 nM and > 30000 nM, respectively. The selectivity ratio in data set [2] was 320; in data set [4] it was < 1.

On to `Cc1cc(C)c(Oc2cc(NC3CCN(Cc4ccc(C(N)=O)cc4)CC3)nc3ncnn23)c(C)c1`, for which the EC50 is 21 nM in data set [1] and > 24000 nM in data set [3]. Moreover, the selectivity ratio is 1180 in data set [2] and < 1 in data set [4].

As to `Cc1cc(C)c(Oc2cc(NC3CCN(Cc4ccc([N+](=O)[O-])cc4)CC3)nc3ncnn23)c(C)c1`, the values for the 50% effective concentration (EC50) in data set [1] and in data set [3] were 35 nM and > 18000 nM, respectively. In addition, the selectivity ratio is 522 in data set [2] and < 1 in data set [4].

In the case of `Cc1cc(C)c(Oc2cc(NC3CCN(Cc4ccc(S(C)(=O)=O)cc4)CC3)nc3ncnn23)c(C)c1`, the 50% effective concentration (EC50) in data set [1] was 8.1 nM; in data set [3], 13000 nM. Moreover, the results for the selectivity ratio in data set [2] and in data set [4] were 2550 and 2, respectively. Moreover, the IC50 in data set [5] worked out at 500 nM. In addition, the logP in data set [6] was determined as 1.91. Also, the concentration in solution in data set [7] (solubility at 2 h) came to 10.3 µg/mL (≈ 19.8 µM).

In the case of `Nc1ccn([C@@H]2CS[C@H](CO)O2)c(=O)n1` [LAMIVUDINE], the selectivity ratio in data set [2] was > 39.

Regarding `Cc1cc(C)c(Oc2cc(NC3CCN(Cc4ccc(C#N)cc4)CC3)nc3ncnn23)c(C)c1`, the EC50 in data set [1] is 20 nM; in data set [3], > 14000 nM. Also, the selectivity ratio was 689 in data set [2] and < 1 in data set [4].

In the case of `COC(=O)c1ccc(CN2CCC(Nc3cc(Oc4c(C)cc(C)cc4C)n4ncnc4n3)CC2)cc1`, the concentration for a half-maximal effect (EC50) is 15 nM in data set [1] and > 10000 nM in data set [3]. Further, the selectivity ratio in data set [2] was 686; in data set [4], < 1.

Take `Cc1cc(C)c(Oc2cc(NC3CCN(Cc4ccc(S(N)(=O)=O)cc4)CC3)nc3ncnn23)c(C)c1`: the half-maximal effective concentration (EC50) is 27 nM in data set [1] and 22000 nM in data set [3]. Further, the selectivity ratio came to 1890 in data set [2] and 2 in data set [4].

For the molecule `O=c1[nH]cnc2c1ncn2[C@H]1CC[C@@H](CO)O1` [DIDANOSINE], the selectivity ratio in data set [2] is > 9.

`Cc1cc(C)c(Oc2cc(NC3CCN(Cc4cccc(Cl)c4)CC3)nc3ncnn23)c(C)c1`: the values for the 50% effective concentration (EC50) in data set [1] and in data set [3] were 12 nM and > 20000 nM, respectively. Further, the selectivity ratio in data set [2] is 1640; in data set [4], < 1.

With `Cc1cc(C)c(Oc2cc(NC3CCN(Cc4ccc(F)c(F)c4)CC3)nc3ncnn23)c(C)c1`, the EC50 in data set [1] is 67 nM; in data set [3], > 23000 nM. Also, the selectivity ratio in data set [2] is 346; in data set [4], < 1.

On to `Cc1cc(C)c(Oc2cc(NC3CCN(Cc4c(F)cccc4F)CC3)nc3ncnn23)c(C)c1`, for which the EC50 is 439 nM in data set [1] and > 25000 nM in data set [3]. For the same molecule, the selectivity ratio was 57 in data set [2] and < 1 in data set [4].

On to `Cc1cc(C)c(Oc2cc(NC3CCN(Cc4ccccc4C)CC3)nc3ncnn23)c(C)c1`, for which the EC50 is 42 nM in data set [1] and > 24000 nM in data set [3]. The selectivity ratio in data set [2] was 590; in data set [4], < 1.

For the molecule `CC(=O)c1ccc(CN2CCC(Nc3cc(Oc4c(C)cc(C)cc4C)n4ncnc4n3)CC2)cc1`, the 50% effective concentration (EC50) was 8.7 nM in data set [1] and > 18000 nM in data set [3]. In addition, the selectivity ratio in data set [2] was 2060; in data set [4], < 1.

As to `Cc1cc(C)c(Oc2cc(NC3CCN(Cc4ccncc4)CC3)nc3ncnn23)c(C)c1`, the EC50 in data set [1] was determined as 17 nM; in data set [3] it was 6400 nM. Moreover, the selectivity ratio worked out at 2650 in data set [2] and 7 in data set [4].

Regarding `Cc1cc(C)c(Oc2cc(NC3CCN(CC(=O)Nc4ccc(C(=O)O)cc4Br)CC3)nc3ncnn23)c(C)c1`, the results for the 50% effective concentration (EC50) in data set [1] and in data set [3] were 2280 nM and > 89000 nM, respectively. Also, the selectivity ratio in data set [2] is 39; in data set [4], < 1.

Regarding `Cc1cc(C)c(Oc2cc(NC3CCN(Cc4cccc(F)c4)CC3)nc3ncnn23)c(C)c1`, the EC50 in data set [1] is 104 nM; in data set [3], ≥ 39000 nM. The selectivity ratio is ≥ 238 in data set [2] and ≤ 1 in data set [4].

Regarding `Cc1cc(C)c(Oc2cc(NC3CCN(Cc4ccccc4C#N)CC3)nc3ncnn23)c(C)c1`, the half-maximal effective concentration (EC50) was 77 nM in data set [1] and > 27000 nM in data set [3]. In addition, the selectivity ratio in data set [2] was 356; in data set [4], < 1.

In the case of `Cc1cn([C@H]2C[C@H](N=[N+]=[N-])[C@@H](CO)O2)c(=O)[nH]c1=O` [ZIDOVUDINE], the EC50 in data set [3] worked out at 10 nM.

For `Cc1cc(C)c(Oc2cc(NC3CCN(CC4CCCCC4)CC3)nc3ncnn23)c(C)c1`, the EC50 was 245 nM in data set [1] and > 13000 nM in data set [3]. Besides, the results for the selectivity ratio in data set [2] and in data set [4] were 50 and < 1, respectively.

Consider `Cc1cc(C)c(Oc2cc(NC3CCN(Cc4cccc(C#N)c4)CC3)nc3ncnn23)c(C)c1`, for which the results for the 50% effective concentration (EC50) in data set [1] and in data set [3] were 19 nM and > 25000 nM, respectively. The selectivity ratio in data set [2] was 1320; in data set [4], < 1.

On to `COC(=O)c1ccc(NC(=O)CN2CCC(Nc3cc(Oc4c(C)cc(C)cc4C)n4ncnc4n3)CC2)c(Cl)c1`, for which the figures for the EC50 in data set [1] and in data set [3] were 277 nM and > 86000 nM, respectively. Further, the selectivity ratio in data set [2] is 315; in data set [4], < 1.

With `CC(C)Nc1cccnc1N1CCN(C(=O)c2cc3cc(NS(C)(=O)=O)ccc3[nH]2)CC1` [DELAVIRDINE MESYLATE], the concentration giving a half-maximal response (EC50) in data set [1] is 540 nM; in data set [3], > 36000 nM. In addition, the selectivity ratio in data set [2] is > 67; in data set [4], 1.

For `O=C1Nc2ccc(Cl)cc2[C@@](C#CC2CC2)(C(F)(F)F)O1` [EFAVIRENZ], in data set [1], the 50% effective concentration (EC50) amounted to 6.3 nM.

With `Cc1cc(C)c(Oc2cc(NC3CCN(Cc4cc(F)ccc4F)CC3)nc3ncnn23)c(C)c1`, the figures for the EC50 in data set [1] and in data set [3] were 98 nM and > 24000 nM, respectively. Besides, the selectivity ratio is 243 in data set [2] and < 1 in data set [4].

On to `Cc1ccnc2c1NC(=O)c1cccnc1N2C1CC1` [NEVIRAPINE], for which the concentration for a half-maximal effect (EC50) in data set [3] was ≥ 7600 nM.

As to `Cc1ccc(CN2CCC(Nc3cc(Oc4c(C)cc(C)cc4C)n4ncnc4n3)CC2)cc1`, the concentration giving a half-maximal response (EC50) in data set [1] is 72 nM; in data set [3], > 49000 nM. Besides, the selectivity ratio was 679 in data set [2] and < 1 in data set [4].

On to `Cc1cc(C)c(Oc2cc(NC3CCN(Cc4ccccc4)CC3)nc3ncnn23)c(C)c1`, for which the EC50 in data set [1] is 36 nM; in data set [3] it was > 25000 nM. In addition, the selectivity ratio in data set [2] was 708; in data set [4] it was < 1.

Turning to `Cc1cc(C#N)cc(C)c1Oc1nc(Nc2ccc(C#N)cc2)nc(N)c1Br` [ETRAVIRINE], in data set [1], the EC50 worked out at 1.8 nM. The lipophilicity (logP) in data set [6] is listed as > 5. Further, the solubility at 2 h in data set [7] is < 1 µg/mL.

For `Cc1cc(C)c(Oc2cc(NC3CCN(Cc4ccccc4F)CC3)nc3ncnn23)c(C)c1`, the values for the EC50 in data set [1] and in data set [3] were 48 nM and > 25000 nM, respectively. In addition, the selectivity ratio in data set [2] was 520; in data set [4] it was < 1.

Turning to `Cc1cc(C)c(Oc2cc(NC3CCN(Cc4ccc(F)cc4)CC3)nc3ncnn23)c(C)c1`, the figures for the 50% effective concentration (EC50) in data set [1] and in data set [3] were 56 nM and > 24000 nM, respectively. The selectivity ratio in data set [2] was 424; in data set [4], < 1.

For the molecule `Cc1cc(C)c(Oc2cc(NC3CCN(Cc4ccc(F)cc4F)CC3)nc3ncnn23)c(C)c1`, the 50% effective concentration (EC50) is 90 nM in data set [1] and > 23000 nM in data set [3]. The selectivity ratio in data set [2] is 255; in data set [4] it was < 1.
